Data taken from ChEMBL document CHEMBL1156470, “Inhibition of the activation of multiple serine proteases with a cathepsin C inhibitor requires sustained exposure to prevent pro-enzyme processing” (J Biol Chem, 2007).
Active and inactive are the calls of the source. The calls are words filed in the database; no cut-off is given here.

Key:
U-937 [1] = assay: Cytotoxicity against human U937 cells at 30 uM after 72 hrs annexin-V propidium iodide method; type: functional
Procedure, shortened: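 U937 plated at 0.4×10^6 cells/ml, compound in Me₂SO (final 0.5%). Cells harvested and re-seeded every 24 h in medium with freshly added inhibitor, for 72 h. Viability by annexin V-FITC/propidium iodide two-colour flow cytometry; cells negative for both stains counted viable.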

Dipeptidyl peptidase 1 [2] = target: T1, Dipeptidyl peptidase 1 (Homo sapiens, UniProt P53634); assay: Inhibition of intracellular cathepsin C active site in human U937 cells assessed as reduction of Ala-4[125I]Phe-DMK labeled 23 kDa protein at 10 uM by autoradiography based pulse chase assay; type: cell-based; details: U-937
T1 sequence (P53634 25-134 limits assumed): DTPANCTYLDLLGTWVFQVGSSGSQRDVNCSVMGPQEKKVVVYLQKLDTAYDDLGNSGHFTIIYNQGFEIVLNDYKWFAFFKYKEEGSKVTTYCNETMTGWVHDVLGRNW
T1 sequence (P53634 231-394 limits assumed): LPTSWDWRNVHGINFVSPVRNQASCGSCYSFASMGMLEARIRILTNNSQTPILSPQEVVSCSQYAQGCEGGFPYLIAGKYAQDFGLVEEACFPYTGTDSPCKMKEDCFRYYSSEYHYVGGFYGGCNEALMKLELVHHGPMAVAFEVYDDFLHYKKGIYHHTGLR
T1 sequence (P53634 395-463 limits assumed): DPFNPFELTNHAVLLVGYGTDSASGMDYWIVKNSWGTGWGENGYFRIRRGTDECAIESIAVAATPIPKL
Procedure, shortened: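 U937 cells (200,000) preincubated 30 min with 10 μM competitor or 0.5% Me₂SO, then labelled 15 min with 0.5 nM Ala-4-[¹²⁵I]Phe-DMK. Quenched with 1 μM unlabelled probe, washed, and lysed in 20 mM MES pH 6.0, 50 mM NaCl, 0.5% NP-40. Run on reducing 10–20% SDS-PAGE; film exposed 6–24 h.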

[3] = target: T2, Cathepsin G (Mus musculus) (UniProt P28293); assay: Inhibition of cathepsin G activity in beta-estradiol differentiated mouse EcoM-G cells at 10 uM after 24 hrs in the absence of estradiol; type: cell-based
T2 sequence (whole entry): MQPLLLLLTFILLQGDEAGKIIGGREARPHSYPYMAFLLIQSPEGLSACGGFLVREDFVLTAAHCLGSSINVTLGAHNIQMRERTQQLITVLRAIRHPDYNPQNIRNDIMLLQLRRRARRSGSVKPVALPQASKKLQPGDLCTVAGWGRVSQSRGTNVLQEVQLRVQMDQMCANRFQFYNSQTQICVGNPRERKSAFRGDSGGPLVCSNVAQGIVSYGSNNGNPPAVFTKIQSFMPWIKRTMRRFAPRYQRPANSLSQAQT
Procedure, shortened: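 EcoM-G cells seeded without β-estradiol to differentiate. 10 μM compound or vehicle added 24 h after estrogen removal, and aliquots taken over time up to 3 days. CG activity in extracts measured with 1 mM Suc-Ala-Ala-Pro-Phe-pNA, absorbance at 405 nm over 5 min, in 100 mM Tris pH 7.5, 1 M NaCl.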

Dipeptidyl peptidase 1 [4] = target: T1, Dipeptidyl peptidase 1; assay: Inhibition of human recombinant cathepsin C after 10 mins
Procedure, shortened: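 Recombinant human cathepsin C at 1 nM in 25 mM MES pH 6.0, 50 mM NaCl, 5 mM DTT, with 50 μM Gly-Arg-AMC (twice Km). Enzyme preincubated with inhibitor 10 min, then substrate added, at room temperature. Fluorogenic AMC release.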

Neutrophil elastase = target: T3, Neutrophil elastase (Mus musculus, UniProt Q3UP87); assay: Inhibition of neutrophil elastase activation in beta-estradiol differentiated mouse EcoM-G cells after 24 hrs; type: cell-based
T3 sequence (Q3UP87 whole entry): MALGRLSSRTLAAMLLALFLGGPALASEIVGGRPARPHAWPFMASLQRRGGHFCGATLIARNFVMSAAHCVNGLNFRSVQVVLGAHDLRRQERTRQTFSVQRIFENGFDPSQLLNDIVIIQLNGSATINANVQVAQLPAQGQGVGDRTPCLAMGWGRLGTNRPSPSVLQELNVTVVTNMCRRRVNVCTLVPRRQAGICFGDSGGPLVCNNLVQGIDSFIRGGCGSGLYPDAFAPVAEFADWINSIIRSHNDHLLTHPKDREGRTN
Procedure, shortened: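 EcoM-G cells (cultures <3 months old) washed and seeded at 0.5×10^6 cells/ml without β-estradiol. After 24 h, compound added in Me₂SO (final 0.5%), then cells differentiated a further 24 h, harvested and lysed. NE assayed with 400 μM MeOSuc-AAPV-AMC, CG with 1 mM Suc-AAPF-pNA (405 nm, 5 min), Pr-3 with 10 μM internally quenched substrate (ex 328/em 393 nm), all from the same lysates. IC50 from four-parameter Hill fit.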

U-937 [5] = assay: Effect on neutrophil elastase protein expression in human U937 cells at 30 uM after 7 days by Western blot; type: functional, cell-based
Pro-cathepsin H = target: T4, Pro-cathepsin H (Homo sapiens, UniProt P09668); assay: Inhibition of human recombinant cathepsin H after 10 mins
T4 sequence (P09668 whole entry): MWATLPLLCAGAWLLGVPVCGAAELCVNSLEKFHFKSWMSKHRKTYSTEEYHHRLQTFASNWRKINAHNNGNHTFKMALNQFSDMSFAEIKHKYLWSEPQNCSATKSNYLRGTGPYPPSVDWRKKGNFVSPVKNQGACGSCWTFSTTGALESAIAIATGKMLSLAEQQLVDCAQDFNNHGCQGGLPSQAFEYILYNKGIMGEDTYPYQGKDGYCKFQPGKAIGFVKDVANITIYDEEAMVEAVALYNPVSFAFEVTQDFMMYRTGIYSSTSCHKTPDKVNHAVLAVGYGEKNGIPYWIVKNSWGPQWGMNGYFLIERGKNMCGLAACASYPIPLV

U-937 (Homo sapiens) = assay: Effect on neutrophil elastase protein expression in human U937 cells at 30 uM after 7 days by Western blot
Cathepsin S = Cathepsin S (Homo sapiens, UniProt P25774); assay: Inhibition of human recombinant cathepsin S after 10 mins
Sequence of Cathepsin S (P25774 whole entry): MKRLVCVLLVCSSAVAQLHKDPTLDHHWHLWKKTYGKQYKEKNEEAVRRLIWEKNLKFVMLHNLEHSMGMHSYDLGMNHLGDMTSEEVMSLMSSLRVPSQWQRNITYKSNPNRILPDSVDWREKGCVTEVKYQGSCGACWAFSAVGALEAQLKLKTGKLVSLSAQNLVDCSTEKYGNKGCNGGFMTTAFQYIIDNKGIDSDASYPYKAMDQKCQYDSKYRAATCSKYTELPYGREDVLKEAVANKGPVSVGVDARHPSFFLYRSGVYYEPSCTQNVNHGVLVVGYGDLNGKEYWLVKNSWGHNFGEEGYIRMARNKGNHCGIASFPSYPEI

`N#C[C@@]1(NC(=O)[C@@H](N)Cc2cccs2)C[C@@H]1c1ccccc1.O=C(O)C(F)(F)F` was tested, and the Activity (U-937 [1]) was 100%, the Activity (Dipeptidyl peptidase 1 [2]) was “Active” and the Activity [3] was “Active”. The IC50 (Dipeptidyl peptidase 1 [4]) was 14 nM, the IC50 (Neutrophil elastase) was 160 nM and the Activity (U-937 [5]) was “inactive”. The IC50 (Pro-cathepsin H) was > 50000 nM, the Activity (U-937 (Homo sapiens)) was “inactive” and the IC50 (Cathepsin S) was 5900 nM.
